This note sets out measurements from ChEMBL document CHEMBL4368937, “Design, synthesis and biological evaluation of low molecular weight CXCR4 ligands” (Bioorg Med Chem, 2019).

A word on the EC50: it is the concentration at which the effect is half-maximal. A word on the IC50: it is the concentration at which inhibition is half-maximal. What is called inhibition is the relative decrease from the control value, in per cent. One may read the CC50 as the concentration giving 50% cytotoxicity.

The test system of data set [1] is Human immunodeficiency virus 1. The data set can be described thus: Antiviral activity against X4 tropic HIV-1 NL4-3 infected in human MT4 cells assessed as protection against virus-induced cytopathic effect in presence of ZnCl2 after 5 days by MTT assay. Type of data set: functional, organism-based. The following applies: Human immunodeficiency virus 1, NL4-3, MT4, 120 h. The essentials:
(§1)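 Protection of MT-4 cells from X4 HIV-1 NL4-3 cytopathicity. Infected cells (MOI 0.001, 2.0 × 10^4 cells/well) received graded compound concentrations, without or with ZnCl2 (10 eq), for 5 days at 37 °C. Viable cells were counted by MTT. EC50 is the concentration giving 50% protection; mean of at least three independent experiments.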
In general terms: Protection from cytopathic effect is a common read-out in antiviral testing.

The target of data set [2] is T1, C-X-C chemokine receptor type 4 (Homo sapiens, UniProt P61073). Description: Competitive inhibition of TAMRAAc-TZ14011 binding to CXCR4 (unknown origin) expressed in CHO cells in presence of ZnCl2 by NanoBRET assay relative to control. Type of data set: cell-based. The method in brief: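 Cells were incubated with 10 nM TAMRA-Ac-TZ14011 and compound plus ZnCl2 (10 eq). Furimazine was added and BRET ratio taken as >610 nm over 460 nm emission. Inhibition is scaled between no compound and excess Ac-TZ14011.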
T1 sequence (P61073 whole entry): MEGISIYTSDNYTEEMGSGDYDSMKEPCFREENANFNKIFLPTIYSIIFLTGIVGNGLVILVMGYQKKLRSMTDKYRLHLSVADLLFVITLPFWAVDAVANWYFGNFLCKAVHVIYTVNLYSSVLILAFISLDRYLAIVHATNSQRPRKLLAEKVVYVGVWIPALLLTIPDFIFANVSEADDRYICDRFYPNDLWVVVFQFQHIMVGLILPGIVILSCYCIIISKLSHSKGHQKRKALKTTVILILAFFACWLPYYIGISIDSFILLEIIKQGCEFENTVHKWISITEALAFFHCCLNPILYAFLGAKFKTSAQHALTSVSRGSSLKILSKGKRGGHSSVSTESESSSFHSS

Data set [3] deals with T1, C-X-C chemokine receptor type 4. Description: Competitive inhibition of [125I]-CXCL12 binding to CXCR4 in human Jurkat cells at 1 uM in presence of ZnCl2 after 2 hrs by gamma counting analysis relative to control. It is filed as cell-based.
Data set [4] in a line: Cytotoxicity against human MT4 cells in presence of ZnCl2. Type of data set: cell-based. The method in brief: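 MT-4 viability with compound plus ZnCl2 (10 eq). CC50 is the concentration giving 50% reduction in viable cells; mean of at least three independent experiments.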
In data set [5] the test system is Human immunodeficiency virus 1. The data set can be described thus: Antiviral activity against X4 tropic HIV-1 NL4-3 infected in human MT4 cells assessed as protection against virus-induced cytopathic effect in absence of ZnCl2 after 5 days by MTT assay. Type of data set: functional, organism-based. The following applies: Human immunodeficiency virus 1, NL4-3, MT4, 120 h. The essentials:
as §1

For data set [6], the target named is T1, C-X-C chemokine receptor type 4. The data set can be described thus: Competitive inhibition of TAMRAAc-TZ14011 binding to CXCR4 (unknown origin) expressed in CHO cells at 1 uM in presence of ZnCl2 by NanoBRET assay relative to control. Type of data set: cell-based. The method in brief:
(§2)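 Single-point competition in CHO cells stably expressing N-terminally Nluc-tagged CXCR4 (5 x 10^4 cells, seeded 24 h earlier at 37 °C, 5% CO2, medium then replaced with OptiMEM). Cells were incubated with 10 nM TAMRA-Ac-TZ14011 plus 1 µM compound, without or with 10 µM ZnCl2 (10 eq), for 1 h at 25 °C. Furimazine was added and BRET read as acceptor (>610 nm) over donor (460 nm). Inhibition is relative to no compound and to excess Ac-TZ14011; mean ± SEM, n = 3.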
(In general: Bioluminescence resonance energy transfer reports proximity on the nanometre scale.)

For data set [7] the target is unchanged. The data set can be described thus: Competitive inhibition of [125I]-CXCL12 binding to CXCR4 in human Jurkat cells at 1 uM in absence of ZnCl2 after 2 hrs by gamma counting analysis relative to control. Type of data set: cell-based.
For data set [8] the target is unchanged. Description: Competitive inhibition of TAMRAAc-TZ14011 binding to CXCR4 (unknown origin) expressed in CHO cells at 1 uM in absence of ZnCl2 by NanoBRET assay relative to control. Type of data set: cell-based. The method in brief:
as §2

The nature of data set [9]: Cytotoxicity against human MT4 cells in absence of ZnCl2. It is filed as cell-based.
Data set [10] relates to Human immunodeficiency virus 1. The data set can be described thus: Antiviral activity against R5 tropic HIV-1 NL(AD8) infected in human MT4 cells assessed as protection against virus-induced cytopathic effect at 10 uM in presence of ZnCl2 after 5 days by MTT assay. The following applies: Human immunodeficiency virus 1, NL(AD8), MT4, 120 h. Type of data set: functional.

In data set [11] the test system is Human immunodeficiency virus 1. The data set can be described thus: Antiviral activity against R5 tropic HIV-1 NL(AD8) infected in human MT4 cells assessed as protection against virus-induced cytopathic effect at 10 uM in absence of ZnCl2 after 5 days by MTT assay. It is filed as functional. Conditions: Human immunodeficiency virus 1, NL(AD8), MT4, 120 h.

With `c1ccc(CN(Cc2ccc(CN3CCCNCCNCCCNCC3)cc2)Cc2ccccn2)nc1`, the EC50 in data set [1] worked out at 2.7 nM; in [5], 6.5 nM. Besides, in [2], the IC50 was found to be 32 nM. Also, the inhibition in [3] was 82.5%; in data set [6], 83.7%; in data set [7] it was 110%; in data set [8], 101%. Further, the cytotoxic concentration (CC50) in [4] and in data set [9] was greater than 10000 nM in each case.
In the case of `c1ccc(CN(Cc2ccccn2)Cc2ccccc2-c2cccc(CN3CCCNCCNCCCNCC3)c2)nc1`, the concentration for a half-maximal effect (EC50) stood at 13 nM in data set [1] and 40 nM in [5]. Moreover, the half-inhibitory concentration (IC50) in data set [2] is 7.9 nM. Moreover, the inhibition in data set [3] turned out to be 100%; in data set [6], 102%; in data set [7] it was 41.9%; in [8], 56%. Moreover, the inhibition at 10 µM in data set [10] and in data set [11] was less than 30% throughout. In data set [9], this compound displayed a CC50 greater than 10000 nM.
Turning to `c1ccc(CN(Cc2ccc3cc(CN4CCCNCCNCCCNCC4)ccc3c2)Cc2ccccn2)nc1`, the EC50 in data set [1] worked out at 240 nM; in [5], 470 nM. The half-inhibitory concentration (IC50) in data set [2] turned out to be 10 nM. Also, the inhibition worked out at 99.6% in data set [3], 89.9% in data set [6], 98.2% in data set [7] and 80.7% in [8]. Besides, the inhibition at 10 µM in [10] and in data set [11] was less than 30% each time. Also, the CC50 in [4] and in data set [9] was greater than 10000 nM throughout.
As for `c1ccc(CN(Cc2ccc(-c3ccccc3CN3CCCNCCNCCCNCC3)cc2)Cc2ccccn2)nc1`, the EC50 is 21 nM in data set [1] and 40 nM in [5]. Moreover, the IC50 in data set [2] worked out at 5.7 nM. Moreover, the inhibition in [3] turned out to be 91.6%; in data set [6] it was 83.1%; in data set [7], 54.9%; in data set [8], 52.6%. For the same compound, the inhibition at 10 µM in data set [10] is 58%; in data set [11], less than 30%. In data set [9], this compound had a CC50 greater than 10000 nM.
With `c1ccc(CN(Cc2ccc3c(CN4CCCNCCNCCCNCC4)cccc3c2)Cc2ccccn2)nc1`, the concentration for a half-maximal effect (EC50) in data set [1] came to 28 nM; in data set [5], 220 nM. Besides, the IC50 in data set [2] was found to be 1.6 nM. Besides, the inhibition is 77.3% in data set [3], 107% in data set [6], 81.7% in data set [7] and 81.5% in [8]. In addition, the inhibition at 10 µM in data set [10] and in [11] was less than 30% in each case. For the same compound, the CC50 in [4] and in [9] was greater than 10000 nM throughout.
As to `c1ccc(CN(Cc2ccnc(-c3cccc(CN4CCCNCCNCCCNCC4)c3)c2)Cc2ccccn2)nc1`, the half-maximal effective concentration (EC50) amounted to 28 nM in data set [1] and 170 nM in data set [5]. In addition, in data set [2], the IC50 stood at 3.5 nM. Further, the inhibition came to 84.7% in data set [3], 93.4% in data set [6], 63% in [7] and 47.6% in data set [8]. Moreover, the inhibition at 10 µM in [10] and in data set [11] was less than 30% throughout. The compound further came in with a CC50 in data set [9] greater than 10000 nM.
